How the values were obtained:
[1] = melting temperature; fluorescence melt of hairpins on a sequencing array, two-state fit, raised by 9.35 °C to match UV melts; details: sodium 0.088 M
Method in brief: (§1)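 Bootstrapped two-state fits yielded melting temperature and folding enthalpy for library hairpins. Cy3 fluorescence, with annealed Cy3 and quencher oligos, was imaged on a sequenced MiSeq flow cell in 50 mM Na-HEPES pH 8.0, 25 mM NaCl in 2.5 °C steps up to 60 °C, and normalised to pre-quench Cy3 and to control constructs. Four replicates were combined by inverse variance, and fitted temperatures were raised by 9.35 °C to match UV melts.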

[2] = folding enthalpy; higher = less favourable; fluorescence melt of hairpins on a sequencing array, two-state fit; details: sodium 0.088 M
Method in brief: as §1

Sequence | Tm [1] | folding enthalpy [2]
GGGCAGGCGAAAGCCCCC (((..(((....)))))) | 46 °C | -14.5 kcal/mol
GCCTACGAAAGTACTGGC ((((((....)))..))) | 40.2 °C | -24.4 kcal/mol
GATCAGCGAACTGATC ((((((....)))))) | 49.3 °C | -34.4 kcal/mol
GATCCGCCCCCGGATC ((((((....)))))) | 56.5 °C | -40.6 kcal/mol
GACGTAGGAAACTATGTC (((.(((....))).))) | 43.9 °C | -30 kcal/mol
GTGCTCGAAAGAGTGCAC ((((((....)))..))) | 48.7 °C | -24 kcal/mol
GCAAAGCGAAAGCTATGC (((.(((....))).))) | 52 °C | -33.5 kcal/mol
GATCCCAGCGGGGATC ((((((....)))))) | 60.6 °C | -34.9 kcal/mol
GGAGGACCGAAAGGTTCC (((..(((....)))))) | 42.9 °C | -12.6 kcal/mol
GTTGTCGAAAGACTGAAC ((((((....)))..))) | 30.7 °C | -11.3 kcal/mol
GGATTACGAAAGTAGTCC (((.(((....))).))) | 50.9 °C | -37.5 kcal/mol
GCATGGAAACATGC (((((....))))) | 57.4 °C | -30.9 kcal/mol
CGCCCGGAAACGGAAGCG ((((((....)))..))) | 49.3 °C | -30.8 kcal/mol
GATCGATAGTTCGATC ((((((....)))))) | 50.8 °C | -39.3 kcal/mol
GACTAGGAAACTAGTC ((((((....)))))) | 50.8 °C | -34 kcal/mol
GACACCGAAAGGTTCGTC ((((((....)))..))) | 41.2 °C | -20.4 kcal/mol
GATCCTGGAGAGGATC ((((((....)))))) | 54 °C | -34.7 kcal/mol
GTCAGCGAAAGCTGAGAC ((((((....)))..))) | 49 °C | -8.85 kcal/mol
GTGGTTCGAAAGAAGCAC (((.(((....))).))) | 60.1 °C | -41.7 kcal/mol
GTAATCCGAAAGGACTAC (((.(((....))).))) | 37.9 °C | -25.6 kcal/mol
GGTCCCGCGAAAGCGACC (((..(((....)))))) | 37.7 °C | -11.3 kcal/mol
GCCTACGAAAGTATAGGC ((((((....)))..))) | 49.3 °C | -25.5 kcal/mol
GGAGTGGGAAACTACTCC (((((.(....).))))) | 49.5 °C | -24.8 kcal/mol

Sequence | Tm [1] | folding enthalpy [2]
GATCAAGTGATTGATC ((((((....)))))) | 47.3 °C | -32.2 kcal/mol
GGGACTGGAAACGGTCCC (((((.(....).))))) | 57.6 °C | -44.6 kcal/mol
CGTACGGAAACGTTAACG ((((((....)))..))) | 37.3 °C | -16.7 kcal/mol
GTGATATCGAAAGATCAC (((..(((....)))))) | 37.1 °C | -27.8 kcal/mol
CGAACGGAAACGTACTCG ((((((....)))..))) | 15 °C | -5.58 kcal/mol
GACTTTGGAAACAAAGCC (.(((((....))))).) | 39 °C | -22.4 kcal/mol
GGATACTCGAAAGAGTCC (((..(((....)))))) | 32.6 °C | -11.7 kcal/mol
GCCATAGGAAACCATGGC (((((.(....).))))) | 47.7 °C | -34.2 kcal/mol
CGCTGCGGAAACGCTGCG (((.(((....))).))) | 69.2 °C | -30.7 kcal/mol
GATCCCACACGGGATC ((((((....)))))) | 63.1 °C | -43.7 kcal/mol
GATCACATGGGTGATC ((((((....)))))) | 56.4 °C | -45.1 kcal/mol
GTGTTTGCGAAAGCACAC (((..(((....)))))) | 45.9 °C | -20.2 kcal/mol
GGCTTACGAAAGTAGCC (((.(((....)))))) | 55.5 °C | -34.1 kcal/mol
GCGGAGACGAAAGTCCGC (((..(((....)))))) | 58.5 °C | -32 kcal/mol
GCTAACGAAAGTTGAGC ((((((....))).))) | 41.5 °C | -26.1 kcal/mol
GCTCTTGAAAAAGAGC ((((((....)))))) | 58.1 °C | -32.6 kcal/mol
GGATTCGGAAACGAATCC (((((((....))))))) | 67.1 °C | -35.8 kcal/mol
GATCCGGAGGCGGATC ((((((....)))))) | 57.8 °C | -33.4 kcal/mol
CGATGGAAACATCG (((((....))))) | 52.6 °C | -23.9 kcal/mol
TATGCGAAAGCATA (((((....))))) | 60.1 °C | -13.6 kcal/mol
GGCCGTCGAAAGACCGCC (((.(((....))).))) | 53 °C | -42.5 kcal/mol
GTCGAGACGAAAGTCGAC (((..(((....)))))) | 51.4 °C | -20.9 kcal/mol
GATCTTGTCAAAGATC ((((((....)))))) | 54.8 °C | -41.9 kcal/mol
